Tests used:
[1] = Metabolic stability in mouse S9 fractions; format: in vitro ADME; conditions: 60 min incubation with NADPH and mouse S9 fractions
[2] = system: Ki-67; conditions: after 5 days of treatment; ref Li et al, 2012; cited from earlier work
[3] = system: A2780^AD cells, overexpressing ABCB1; assay: Growth inhibition in doxorubicin-resistant A2780AD cells vs parental A2780; format: cell-based
[4] = system: caco-2 monolayers; assay: Transwell permeability assay across caco-2 monolayers; format: in vitro ADME, human; conditions: compounds tested at 10 μM
Procedure, shortened: (§1)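 Caco-2 monolayers in transwells were used to measure apical-to-basal absorption (PappA–B) and basal-to-apical secretion (PappB–A). Efflux ratio was calculated as PappB–A/PappA–B. Runs were made with or without ABC transporter inhibitors (FTC for ABCG2, verapamil for ABCB1), with vinblastine as an ABCB1 reference substrate.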

[5] = system: caspase 3/7 activity in HCT-116 cells; assay: Caspase 3/7 assay; format: cell-based, human; conditions: 24 h
Procedure, shortened: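 Treated cells were transferred to opaque plates and incubated 1 h with a luminogenic caspase 3/7 reagent. Luminescence on a microplate counter gave caspase 3/7 activity, normalised to protein content.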

[6] = Transwell permeability assay across caco-2 monolayers; format: in vitro ADME, human; conditions: human, Caco-2
Procedure, shortened: as §1

CC[C@H](CO)Nc1nc(NCc2ccccc2)c2ncn(C(C)C)c2n1 [roscovitine]
Parent compound remaining [1]: < 10%

CO[C@H]1C[C@@H]2CC[C@@H](C)[C@@](O)(O2)C(=O)C(=O)N2CCCC[C@H]2C(=O)O[C@H]([C@H](C)C[C@@H]2CC[C@@H](OCCO)[C@H](OC)C2)CC(=O)[C@H](C)/C=C(\C)[C@@H](O)[C@@H](OC)C(=O)[C@H](C)C[C@H](C)/C=C/C=C/C=C/1C [everolimus]
Decrease in Ki-67 [2]: 1.6 fold

CC(C)c1cnn2c(NCc3ccccc3)cc(NCCCCCCN)nc12 [BS-181]
Potency in A2780^AD cells compared with parental A2780 [3]: equipotent | Permeability PappA–B across caco-2 cells [4]: poorly absorbed | Caspase 3/7 activity [5]: only at the highest concentration tested

CC[C@]1(O)C[C@@H]2CN(CCc3c([nH]c4ccccc34)[C@@](C(=O)OC)(c3cc4c(cc3OC)N(C)[C@H]3[C@@](O)(C(=O)OC)[C@H](OC(C)=O)[C@]5(CC)C=CCN6CC[C@]43[C@@H]65)C2)C1 [vinblastine]
efflux ratio at 10 μM [6]: 8
